Series [1] can be described thus: Antitumor activity against human KPL4 cells xenografted in SCID beige mouse assessed as tumor growth inhibition at 0.78 mg/kg, po qd for 21 days. Conditions: 504 h, read-out: TGI. The series is classed as functional. The gist of the method:
(§1)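 KPL-4 breast cancer xenografts grown in scid beige mice; oral dosing once daily for 21 days in MCT vehicle (0.5% methylcellulose/0.2% Tween-80) at 0.78–25 mg/kg, 10 animals per group; tumor volumes fitted and tumor growth inhibition calculated versus vehicle-treated mice.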

A short description of series [2]: Antitumor activity against human KPL4 cells xenografted in SCID beige mouse assessed as tumor growth inhibition at 1.56 mg/kg, po qd for 21 days. In kind it is functional. Conditions: 504 h, read-out: TGI. In a few lines:
as §1
In general terms: Xenograft models place foreign cells or tissue in a host animal.

For series [3], the system named is Mus musculus. Kind of series: Volume of distribution at steady state in NCR nude mouse at 1 mg/kg, iv. Conditions: in vivo.
Series [4] is described as follows: Plasma protein binding in CD-1 mouse at 5 uM after 4 hrs by LC-MS/MS analysis. The series is classed as ADME, cell-free. Conditions: CD-1, mouse, read-out: PPB (converted). The gist of the method:
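Equilibrium dialysis of pooled plasma (n ≥ 3) spiked with compound at 5 µM total against PBS pH 7.4, 37 °C, 5% CO2, for 4 h; plasma and buffer concentrations measured by LC-MS/MS; percent unbound calculated as buffer/plasma ×100.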

Series [5] in a line: Antitumor activity against human MCF7-neo/Her2 cells xenografted in mouse assessed as tumor growth inhibition at 3.25 mg/kg, po qd for 21 days. In kind it is functional. Conditions: 504 h, read-out: TGI. In a few lines: (§2)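 MCF7-neo/HER2 breast cancer xenografts grown in nude mice; daily oral dosing for 21 days in 0.5% methylcellulose/0.2% Tween-80 vehicle at 0.78–25 mg/kg, 10 animals per group; fitted tumor volumes compared against vehicle-treated mice to give tumor growth inhibition.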

The test system of series [6] is Homo sapiens. Nature of the series: Antitumor activity against human MCF7-neo/Her2 cells xenografted in po dosed nude mouse assessed as tumor growth inhibition administered daily for 21 days. In kind it is functional, organism-based. In a few lines:
as §2

Series [7] is described as follows: Antitumor activity against human MCF7-neo/Her2 cells xenografted in mouse assessed as tumor growth inhibition at 0.78 mg/kg, po qd for 21 days. The series is classed as functional. The conditions noted are these: 504 h, read-out: TGI. In a few lines:
as §2

Series [8] is described as follows: AUC in Sprague-Dawley rat at 5 mg/kg, po. The series is classed as ADME, organism-based. The conditions noted are these: in vivo. The gist of the method: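 Male Sprague-Dawley rats dosed PO at 5 mg/kg in 0.5% methylcellulose/0.2% Tween 80 (MCT); the IV reference arm was 1 mg/kg in 60% PEG400/10% ethanol.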
Series [9] concerns Mus musculus. Nature of the series: Decrease in phosphorylated Akt in mouse xenografted with human MCF7-neo/Her2 cells at 6.25 mg/kg administered as single dose after 1 hr by immunoassay. The series is classed as functional. In a few lines:
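Mice bearing MCF7-neo/HER2 tumors given a single oral dose in MCT vehicle; tumors collected 1 h later. Phospho-Akt Ser473 and total Akt measured by Mesoscale Discovery immunoassay and expressed as pAkt/tAkt relative to vehicle; four animals per group; unbound plasma drug measured at the same time.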

Series [10] can be described thus: Antitumor activity against human MCF7-neo/Her2 cells xenografted in mouse assessed as tumor growth inhibition at 12.5 mg/kg, po qd for 21 days. In kind it is functional. Conditions: 504 h, read-out: TGI. The gist of the method: as §2

The term Vdss denotes the apparent volume that relates the amount in the body to the concentration in plasma or blood. Usually AUC stands for the area under the concentration-time curve, a measure of exposure. The low end stands for less exposure, the high end for more exposure. Take `CC(C)n1ncnc1-c1cn2c(n1)-c1ccc(O[C@@H](C)C(N)=O)cc1OCC2`: the inhibition in vivo at 0.78 mg/kg in [1] and in series [7] was 73% throughout. In addition, the inhibition in vivo at 1.56 mg/kg in series [2] is 97%. Further, the Vdss in series [3] came to 0.6 L/kg. Moreover, the fraction unbound at 4 h, 5 µM in series [4] is 0.6. Besides, in series [5], the inhibition in vivo at 3.25 mg/kg was 83%. Besides, in series [6], the Activity entry is “Dose-dependent effect”. This molecule showed an AUC in series [8] of 25.4 µM·h. Also, the inhibition in vivo at 6.25 mg/kg in [9] came out at 78%. Further, in [10], the inhibition in vivo at 12.5 mg/kg is 110%.

The record behind these values is ChEMBL document CHEMBL3769318, “The Rational Design of Selective Benzoxazepin Inhibitors of the α-Isoform of Phosphoinositide 3-Kinase Culminating in the Identification of (S)-2-((2-(1-Isopropyl-1H-1,2,4-triazol-5-yl)-5,6-dihydrobenzo[f]imidazo[1,2-d][1,4]oxazepin-9-yl)oxy)propanamide (GDC-0326)” (J Med Chem, 2016).
